Source: PubChem BioAssay AID624081 (The Scripps Research Institute Molecular Screening Center, 2012)
“And” between values parts separate entries of the source, which are not always exact repeats. Identical values can stand only once. The source made the active and inactive calls.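 The calls were made as follows: active = inhibitor concentration giving a fourfold drop in imipenem MIC is at most 10 µM; inactive = fourfold MIC drop needs more than 10 µM.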

Columns and labels:
[1] = test system: VIM-2 E. coli growth with imipenem, OD600, 18 h; test: growth inhibition synergy, VIM-2 E. coli plus imipenem – MIC 4-fold reduction, powder samples, late-stage follow-up (AID 624081)
Summary of the method: (§1)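 Material: VIM-2-transformed Escherichia coli, checkerboard broth microdilution with imipenem | Buffer or medium: Cation-adjusted MH broth | Probe or stimulus: Imipenem, two-fold series | Doses: Test compound in two-fold dilution series along plate rows | Timing: Aerobic incubation of at least 18 h at 37 °C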

[2] = as above; conditions: VIM-2 E. coli growth with imipenem, OD600, 18 h; measured here: max imipenem potentiation fold
Summary of the method: as §1

MIC [1]	Compound	fold potentiation [2]
> 100 µM (inactive)	O=C(CN1C(=O)/C(=C/c2c(Cl)cccc2Cl)SC1=S)NC1CCCCC1	
3.12 µM	O=C(O)CN1C(=O)/C(=C/c2c(Cl)cccc2Cl)SC1=S	8
12.5 µM (inactive)	CN1CCN(NC(=O)CN2C(=O)/C(=C/c3c(F)cccc3Cl)SC2=S)CC1	
> 100 µM (inactive)	O=C(CN1C(=O)/C(=C/c2c(Cl)cccc2Cl)SC1=S)NC[C@H]1CCCO1	
12.5 µM (inactive)	O=C(CN1C(=O)/C(=C/c2c(Cl)ccc(Cl)c2Cl)SC1=S)NN1CCNCC1	
> 100 µM (inactive)	O=C(CN1C(=O)/C(=C/c2c(Cl)cccc2Cl)SC1=S)Nn1cnnc1	
0.781 µM	CN1CCN(NC(=O)CN2C(=O)/C(=C/c3c(Cl)ccc(C(F)(F)F)c3Cl)SC2=S)CC1	8
6.2 µM	CCN(CC)OC(=O)CN1C(=O)/C(=C/c2c(Cl)cccc2Cl)SC1=S	8
> 100 µM (inactive)	O=C(CN1C(=O)/C(=C/c2ccccc2Cl)SC1=S)NCCc1cnc[nH]1	
> 100 µM (inactive)	O=C(CN1C(=O)/C(=C/c2c(Cl)cccc2Cl)SC1=S)Nc1ccc(Cl)cn1	
3.12 µM	Cc1cc(C)n(NC(=O)CN2C(=O)/C(=C/c3c(Cl)cccc3Cl)SC2=S)c(=O)c1	8
12.5 µM (inactive)	O=C(CN1C(=O)/C(=C/c2c(Cl)cccc2Cl)SC1=S)Nc1ccncc1	8
3.12 µM	O=C(CN1C(=O)/C(=C/c2c(Cl)cccc2Cl)SC1=S)Nc1cccnc1	8
1.56 µM	CC(C)(C)OC(=O)N1CCN(NC(=O)CN2C(=O)/C(=C/c3c(Cl)ccc(Cl)c3Cl)SC2=S)CC1	
> 100 µM (inactive)	O=C(CN1C(=O)/C(=C/c2c(Cl)cccc2Cl)SC1=S)Nc1ccccc1F	
> 100 µM (inactive)	O=C(CN1C(=O)/C(=C/c2c(Cl)cccc2Cl)SC1=S)NOCc1ccccc1	
3.12 µM	O=C(CN1C(=O)/C(=C/c2c(Cl)ccc(Cl)c2Cl)SC1=S)NCc1ccccn1	
> 100 µM (inactive)	CN(C)CCNC(=O)CN1C(=O)/C(=C\c2ccccc2Cl)SC1=S	
> 100 µM (inactive)	O=C(CN1C(=O)/C(=C/c2c(Cl)cccc2Cl)SC1=S)Nc1ccccc1	
12.5 µM (inactive)	CN1CCN(C(=O)CN2C(=O)/C(=C/c3c(Cl)cccc3Cl)SC2=S)CC1	8

MIC [1]	Compound	fold potentiation [2]
> 100 µM (inactive)	O=C(CN1C(=O)/C(=C/c2c(Cl)cccc2Cl)SC1=S)Nc1ccccn1	
> 100 µM (inactive)	O=C(CN1C(=O)/C(=C/c2c(Cl)cccc2Cl)SC1=S)NCc1ccccc1Br	
6.25 µM and 12.5 µM (inactive)	CN1CCN(NC(=O)CN2C(=O)/C(=C/c3c(Cl)cccc3Cl)SC2=S)CC1	8
25 µM (inactive)	O=C(O)CN1C(=O)/C(=C/c2c(F)cccc2C(F)(F)F)SC1=S	8
> 100 µM (inactive)	CN(NC(=O)CN1C(=O)/C(=C/c2c(Cl)cccc2Cl)SC1=S)c1ccc(Cl)nn1	
> 100 µM (inactive)	O=C(CN1C(=O)/C(=C/c2c(Cl)cccc2Cl)SC1=S)Nc1ccc(Br)cn1	
> 100 µM (inactive)	COc1ccc(CNC(=O)CN2C(=O)/C(=C/c3c(Cl)cccc3Cl)SC2=S)cc1	
50 µM (inactive)	CN1CCN(NC(=O)CN2C(=O)/C(=C/c3ccccc3Cl)SC2=S)CC1	
> 100 µM (inactive)	C=CCONC(=O)CN1C(=O)/C(=C/c2c(Cl)cccc2Cl)SC1=S	
> 100 µM (inactive)	CN1CCN(NC(=O)CN2C(=O)/C(=C/c3ccccc3F)SC2=S)CC1	
> 100 µM (inactive)	CN(C)CCNC(=O)CN1C(=O)/C(=C/c2ccccc2Cl)SC1=S	
12.5 µM (inactive)	Cc1c(N2C(=O)/C(=C/c3c(Cl)cccc3Cl)SC2=S)c(=O)n(-c2ccccc2)n1C	8
6.2 µM	O=C(CN1C(=O)/C(=C/c2c(Cl)cccc2Cl)SC1=S)NN1CCCCC1	8
3.12 µM	O=C(CN1C(=O)/C(=C/c2c(Cl)cccc2Cl)SC1=S)Nc1cc([N+](=O)[O-])ccc1O	8
> 100 µM (inactive)	O=C(CN1C(=O)/C(=C/c2c(Cl)cccc2Cl)SC1=S)NC[C@@H]1CCCO1	
> 100 µM (inactive)	CC(C)(C)NC(=O)CN1C(=O)/C(=C/c2c(Cl)cccc2Cl)SC1=S	
12.5 µM (inactive)	CC(C)N1CCN(NC(=O)CN2C(=O)/C(=C/c3c(Cl)cccc3Cl)SC2=S)CC1	16
6.2 µM	O=C(CN1C(=O)/C(=C/c2c(Cl)cccc2Cl)SC1=S)NCc1ccccn1	8
25 µM (inactive)	CN1CCN(NC(=O)CN2C(=O)/C(=C/c3c(F)cccc3C(F)(F)F)SC2=S)CC1	8
6.25 µM	CN1CCN(C(=O)CN2C(=O)/C(=C/c3c(Cl)ccc(Cl)c3Cl)SC2=S)CC1	

MIC [1]	Compound	fold potentiation [2]
3.12 µM	CN1CCN(NC(=O)CN2C(=O)/C(=C/c3c(Cl)ccc(Cl)c3Cl)SC2=S)CC1	8
> 100 µM (inactive)	CCOC(=O)c1c(NC(=O)CN2C(=O)/C(=C/c3c(Cl)cccc3Cl)SC2=S)sc2c1CCCC2	
> 100 µM (inactive)	O=C1NC(=S)S/C1=C\c1c(Cl)cccc1Cl	
> 100 µM (inactive)	CN(NC(=O)CN1C(=O)/C(=C/c2c(Cl)cccc2Cl)SC1=S)c1ncc(C(F)(F)F)cc1Cl	
12.5 µM (inactive)	O=C1/C(=C/c2c(Cl)cccc2Cl)SC(=S)N1Cc1ccncc1	8
> 100 µM (inactive)	C=CCNC(=O)CN1C(=O)/C(=C/c2c(Cl)cccc2Cl)SC1=S	
3.12 µM	O=C(CN1C(=O)/C(=C/c2c(Cl)cccc2Cl)SC1=S)NN1CCNCC1	8
1.56 µM	CN1CCN(NC(=O)CN2C(=O)/C(=C/c3c(C(F)(F)F)ccc(Cl)c3Cl)SC2=S)CC1	8
25 µM (inactive)	NC(=O)CN1C(=O)/C(=C/c2c(Cl)cccc2Cl)SC1=S	
> 100 µM (inactive)	O=C(CN1C(=O)/C(=C/c2c(Cl)cccc2Cl)SC1=S)NCCc1c[nH]c2ccccc12	
12.5 µM (inactive)	CN1CCC(NC(=O)CN2C(=O)/C(=C/c3c(Cl)cccc3Cl)SC2=S)CC1	8
12.5 µM (inactive)	O=C(CN1C(=O)/C(=C/c2c(Cl)cccc2Cl)SC1=S)NCc1ccncc1	
> 100 µM (inactive)	COC(=O)CNC(=O)CN1C(=O)/C(=C/c2c(Cl)cccc2Cl)SC1=S	
6.2 µM	CC(C)(C)OC(=O)N1CCN(NC(=O)CN2C(=O)/C(=C/c3c(Cl)cccc3Cl)SC2=S)CC1	8
> 100 µM (inactive)	O=C(CN1C(=O)/C(=C/c2ccccc2Cl)SC1=S)Nc1ccc(O)cc1	
12.5 µM (inactive)	COC(=O)CN1C(=O)/C(=C/c2c(Cl)cccc2Cl)SC1=S	8
> 100 µM (inactive)	O=C(CN1C(=O)/C(=C/c2c(Cl)cccc2Cl)SC1=S)Nc1ccc(I)cn1	
> 100 µM (inactive)	Cc1cc(NC(=O)CN2C(=O)/C(=C/c3c(Cl)cccc3Cl)SC2=S)no1	
